Assay results: ChEMBL document CHEMBL4842319, “Synthesis of alkynylated 1,2,4-oxadiazole/1,2,3-1H-triazole glycoconjugates: Discovering new compounds for use in chemotherapy against lung carcinoma and Mycobacterium tuberculosis” (Eur J Med Chem, 2021)
Values after ≈ are worked out from the molar mass of the structure shown.

Assays:
[1] = system: Mycobacterium tuberculosis; experiment: Antimycobacterial activity against Mycobacterium tuberculosis H37Ra ATCC 25177 assessed as inhibition of bacterial growth incubated for 9 days by resazurin microtiter assay; type: functional; details: H37Ra ATCC 25177, 216 h, time 9 day
Procedure, shortened: (§1)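 REMA broth microdilution in 7H9-S medium, run in duplicate. Test compounds were serially two-fold diluted on the plate from 64 to 0.5 µg/mL. Inoculum taken from fresh Löwenstein-Jensen culture, adjusted to McFarland no. 1 and diluted 1:20. Plates were sealed and incubated at 37 °C in normal atmosphere for 9 days, then resazurin was added. Rifampicin and ethambutol served as standards. MIC reported in µg/mL.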

[2] = Cytotoxicity against African green monkey Vero cells assessed as reduction in cell viability measured after 5 days by MTT assay; type: cell-based; details: chlorocebus sabaeus, time 5 day
Procedure, shortened: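 Vero cells in DMEM with 10% inactivated FBS, plated at 1×10⁴ cells/well 24 h before treatment. Compounds were applied at 800, 400, 200, 100 and 50 µM, with at most 0.8% DMSO, for 5 days at 37 °C. MTT (1 mg/mL) was added for 4 h, formazan solubilised in DMSO and OD570 read. CC50 is the concentration giving a 50% reduction in absorbance.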

[3] = system: Mycobacterium tuberculosis; experiment: Antimycobacterial activity against Mycobacterium tuberculosis H37Rv ATCC 27294 assessed as inhibition of bacterial growth incubated for 9 days by resazurin microtiter assay; type: functional; details: H37Rv ATCC 27294, 216 h, time 9 day; procedure, shortened: as §1
[4] = Selectivity index, ratio of CC50 for human HepG2 cells to MIC for antimycobacterial activity against Mycobacterium tuberculosis H37Rv ATCC 27294; type: toxicity; details: read-out: Selectivity Index
[5] = Cytotoxicity against mouse RAW264.7 cells assessed as reduction in cell viability incubated for 48 hrs by MTT assay; type: cell-based
Procedure, shortened: (§2)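 RAW 264.7 macrophages and HepG2 cells were cultured in DMEM at 37 °C, 5% CO2. For the assay, 10⁵ cells/well were preincubated for 24 h, then exposed to compounds at […] for 48 h, in duplicate. MTT (5 mg/mL in PBS) was added for 2 h and absorbance read at 570 nm. Untreated wells served as the negative control. CC50 obtained by regression analysis.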

[6] = Cytotoxicity against human HepG2 cells assessed as reduction in cell viability incubated for 48 hrs by MTT assay; type: cell-based; procedure, shortened: as §2
[7] = Selectivity index, ratio of CC50 for mouse RAW264.7 cells to MIC for antimycobacterial activity against Mycobacterium tuberculosis H37Rv ATCC 27294; type: toxicity; details: read-out: Selectivity Index
[8] = Cytotoxicity against human AGP01 cells assessed as inhibition of cell proliferation at 25 uM incubated for 72 hrs by MTT assay relative to control; type: functional; set-up: scale not given: the % may be the effect or the level left
Procedure, shortened: (§3)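 Tumor lines from NCI. PC-3, HCT-116 and NCIH-460 were grown in RPMI 1640; SKMEL-103 and AGP-01 in DMEM; all with 10% FBS at 37 °C, 5% CO2. Seeding was 0.3×10⁶ cells/mL for SKMEL-103 and AGP-01, 0.1×10⁶ for PC-3 and NCIH-460, and 0.7×10⁵ for HCT-116. Cells were exposed to compound at 25 µM for 72 h. Cells were centrifuged, 1% MTT added for 3 h, formazan dissolved in DMSO and read at 570 nm.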

[9] = system: PC-3; experiment: Cytotoxicity against human PC-3 cells assessed as inhibition of cell proliferation at 25 uM incubated for 72 hrs by MTT assay relative to control; type: functional; set-up: scale not given: the % may be the effect or the level left; procedure, shortened: as §3
[10] = system: HCT-116; experiment: Cytotoxicity against human HCT-116 cells assessed as inhibition of cell proliferation at 25 uM incubated for 72 hrs by MTT assay relative to control; type: functional; set-up: scale not given: the % may be the effect or the level left; procedure, shortened: as §3
[11] = system: NCI-H460; experiment: Cytotoxicity against human NCI-H460 cells assessed as inhibition of cell proliferation at 25 uM incubated for 72 hrs by MTT assay relative to control; type: functional; set-up: scale not given: the % may be the effect or the level left; procedure, shortened: as §3
[12] = system: SK-MEL-103; experiment: Cytotoxicity against human SK-MEL-103 cells assessed as inhibition of cell proliferation at 25 uM incubated for 72 hrs by MTT assay relative to control; type: functional; set-up: scale not given: the % may be the effect or the level left; procedure, shortened: as §3
[13] = system: NCI-H460; experiment: Antiproliferative activity against human NCI-H460 cells assessed as inhibition of cell growth incubated for 72 hrs by MTT assay; type: functional, cell-based; details: NCI-H460, 72 h
Procedure, shortened: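 NCIH-460 cells in RPMI 1640 with 10% FBS at 0.1×10⁶ cells/mL, treated for 72 h at 37 °C, 5% CO2. MTT read-out: 1% MTT for 3 h, formazan dissolved in DMSO, absorbance at 570 nm. IC50 derived from absorbances by nonlinear regression.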

[14] = system: Mycobacterium tuberculosis; experiment: Antimycobacterial activity against Mycobacterium tuberculosis H37Rv ATCC 27294 assessed as inhibition of bacterial growth by agar dilution method; type: functional
[15] = system: Mycobacterium tuberculosis; experiment: Antitubercular activity against Mycobacterium tuberculosis H37Rv; type: functional

Work on CC(=O)OC[C@H]1O[C@H](OC[C@@H](Cn2cc(CN(c3nc(-c4ccc(C(F)(F)F)cc4)no3)C3CCCCC3)nn2)OC(C)=O)C=C[C@@H]1OC(C)=O yielded an MIC [1] of no less than 64 µg/mL, a CC50 at 120 h [2] of 706 µM and an MIC [3] of no less than 64 µg/mL. For the same molecule, the selectivity ratio [4] was 1.67, the CC50 at 48 h [5] was 64.1 µg/mL (≈ 89 µM) and the CC50 at 48 h [6] was 81.4 µg/mL (≈ 113 µM). The selectivity ratio [7] was less than 1.

With CC(=O)OC[C@H]1O[C@H](OC[C@@H](Cn2cc(CN(c3nc(-c4cccc(C)c4)no3)C3CCCCC3)nn2)OC(C)=O)C=C[C@@H]1OC(C)=O the Activity [8] was 38.9%, the MIC [1] was no less than 64 µg/mL and the Activity [9] was 9.2%. The MIC [3] was no less than 64 µg/mL, the Activity [10] was 69.5% and the selectivity ratio [4] was less than 0.61. The CC50 at 48 h [5] was 46.4 µg/mL (≈ 69.6 µM), the CC50 at 48 h [6] was 39.2 µg/mL (≈ 58.8 µM) and the Activity [11] was 26.1%. The selectivity ratio [7] was less than 0.72 and the Activity [12] was 69%.

With COc1ccc(-c2noc(N(Cc3cn(C[C@H](CO[C@@H]4C=C[C@H](OC(C)=O)[C@@H](COC(C)=O)O4)OC(C)=O)nn3)C3CCCCC3)n2)cc1 the Activity [8] was 59.2%, the MIC [1] was 16 µg/mL (≈ 23.4 µM) and the Activity [9] was 21.6%. It also gave a CC50 at 120 h [2] of 575 µM, an MIC [3] of 32 µg/mL (≈ 46.9 µM) and an Activity [10] of 24.2%. For the same molecule, the selectivity ratio [4] was 4.41, the CC50 at 48 h [5] was 86.3 µg/mL (≈ 126 µM) and the CC50 at 48 h [6] was 141 µg/mL (≈ 207 µM). For the same molecule, the Activity [11] was 24.2%, the selectivity ratio [7] was 2.7 and the Activity [12] was 29.8%.

CC(=O)OC[C@H]1O[C@H](OC[C@@H](Cn2cc(CN(c3nc(-c4ccc(C)cc4)no3)C3CCCCC3)nn2)OC(C)=O)C=C[C@@H]1OC(C)=O showed an MIC [1] of 8 µg/mL (≈ 12 µM), a CC50 at 120 h [2] of 498 µM and an MIC [3] of 16 µg/mL (≈ 24 µM). It also gave a selectivity ratio [4] of 2.3, a CC50 at 48 h [5] of 45.3 µg/mL (≈ 68 µM) and a CC50 at 48 h [6] of 36.8 µg/mL (≈ 55.2 µM). The selectivity ratio [7] was 2.83.

C#CCN(c1nc(-c2ccc(OC)cc2)no1)C1CCCCC1 gave an Activity [8] of 57.3%, an MIC [1] of no less than 64 µg/mL and an Activity [9] of 23.7%. The MIC [3] was 64 µg/mL (≈ 206 µM), the Activity [10] was 40.7% and the selectivity ratio [4] was 1.13. It also gave a CC50 at 48 h [5] of 28 µg/mL (≈ 89.8 µM), a CC50 at 48 h [6] of 72.5 µg/mL (≈ 233 µM) and an Activity [11] of 69.1%. The selectivity ratio [7] was 0.46, the IC50 [13] was 1 µg/mL (≈ 3.21 µM) and the Activity [12] was 37.3%.

With CCCCCc1ccc(-c2cn(CC(O)COc3cccc4c3OCC3(CCCCC3)C4=O)nn2)cc1 (stereo not given) the MIC [14] was 0.78 µg/mL (≈ 1.55 µM).

C#CCN(c1nc(-c2ccc(F)cc2)no1)C1CCCCC1 gave an Activity [8] of 50.4%, an MIC [1] of 64 µg/mL (≈ 214 µM) and an Activity [9] of 25.4%. The MIC [3] was 64 µg/mL (≈ 214 µM), the Activity [10] was 44.9% and the selectivity ratio [4] was 0.64. The CC50 at 48 h [5] was 20.9 µg/mL (≈ 69.9 µM), the CC50 at 48 h [6] was 41.1 µg/mL (≈ 137 µM) and the Activity [11] was 50.5%. The selectivity ratio [7] was 0.32, the IC50 [13] was 1.16 µg/mL (≈ 3.88 µM) and the Activity [12] was 47.3%.

CC(C)c1ccc(-c2nc(CN3CCN(c4ccnc5c(-c6cccnc6)cccc45)CC3)no2)cc1 gave an MIC [15] of 0.25 µg/mL (≈ 0.51 µM).

CC(=O)OC[C@H]1O[C@H](OC[C@@H](Cn2cc(CN(c3nc(-c4ccc(F)cc4)no3)C3CCCCC3)nn2)OC(C)=O)C=C[C@@H]1OC(C)=O gave an Activity [8] of 69.4%, an MIC [1] of no less than 64 µg/mL and an Activity [9] of 7.1%. For the same molecule, the MIC [3] was no less than 64 µg/mL, the Activity [10] was 44.9% and the selectivity ratio [4] was less than 0.45. For the same molecule, the CC50 at 48 h [5] was 31.5 µg/mL (≈ 46.9 µM), the CC50 at 48 h [6] was 28.8 µg/mL (≈ 42.9 µM) and the Activity [11] was 17.7%. The selectivity ratio [7] was less than 0.49 and the Activity [12] was 20.7%.

In the case of C#CCN(c1nc(-c2cccc([N+](=O)[O-])c2)no1)C1CCCCC1, the Activity [8] is reported as 46%, the MIC [1] is reported as no less than 64 µg/mL and the Activity [9] is reported as 7.2%. It also gave an MIC [3] of no less than 64 µg/mL, an Activity [10] of 24.8% and a selectivity ratio [4] of less than 0.71. The CC50 at 48 h [5] was 34.2 µg/mL (≈ 105 µM), the CC50 at 48 h [6] was 45.5 µg/mL (≈ 139 µM) and the Activity [11] was 5.8%. It also gave a selectivity ratio [7] of less than 0.53 and an Activity [12] of 44.4%.

With C#CCOc1ccc(-c2noc(NC3CCCCC3)n2)cc1 the Activity [8] was 2.6%, the MIC [1] was 32 µg/mL (≈ 108 µM) and the Activity [9] was 64.2%. It also gave an MIC [3] of 32 µg/mL (≈ 108 µM), an Activity [10] of 43.3% and a selectivity ratio [4] of 3.7. For the same molecule, the CC50 at 48 h [5] was 38.3 µg/mL (≈ 129 µM), the CC50 at 48 h [6] was 119 µg/mL (≈ 399 µM) and the Activity [11] was 75.7%. It also gave a selectivity ratio [7] of 1.29, an IC50 [13] of 5.3 µg/mL (≈ 17.8 µM) and an Activity [12] of 62.8%.

For CC(=O)OC[C@H]1O[C@H](OC[C@@H](Cn2cc(CN(c3nc(-c4ccccc4)no3)C3CCCCC3)nn2)OC(C)=O)C=C[C@@H]1OC(C)=O, the MIC [1] was 16 µg/mL (≈ 24.5 µM), the CC50 at 120 h [2] was 607 µM and the MIC [3] was 16 µg/mL (≈ 24.5 µM). The selectivity ratio [4] was 1.24, the CC50 at 48 h [5] was 28.6 µg/mL (≈ 43.8 µM) and the CC50 at 48 h [6] was 19.9 µg/mL (≈ 30.5 µM). For the same molecule, the selectivity ratio [7] was 1.78.

COc1cccc2c1C(=O)c1c(O)c3c(c(O)c1C2=O)C[C@@](O)(C(=O)CO)C[C@@H]3O[C@H]1C[C@H](N)[C@H](O)[C@H](C)O1 [DOXORUBICIN] showed an IC50 [13] of 0.08 µg/mL (≈ 0.147 µM).
